Reference: ChEMBL document CHEMBL4219167, “Disulfiram-based disulfides as narrow-spectrum antibacterial agents” (Bioorg Med Chem Lett, 2018)
≈ marks a conversion by molar mass, not a printed value.

How the values were obtained:
Klebsiella pneumoniae = assay: Antibacterial activity against Klebsiella pneumoniae 700603 after 20 hrs by broth microdilution assay; type: functional; conditions: Klebsiella pneumoniae, 700603, 20 h
How it was run: (§1)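 Medium is tryptic soy broth, 37°C. Overnight culture is adjusted to 0.5 McFarland, diluted 1:100 and exposed to serial dilutions (test agents from 1 mM or 1 mg/mL DMSO stocks; control antibiotics in water). Incubation lasts 20 h. MIC is the lowest concentration with no visible growth.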

Citrobacter freundii = assay: Antibacterial activity against Citrobacter freundii 4_7_47CFAA after 20 hrs by broth microdilution assay; type: functional
How it was run: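 Brucella broth, 37°C, 5% CO2. Inoculum is 0.5 McFarland diluted 1:100, with serial drug dilutions from DMSO stocks (1 mM or 1 mg/mL) and control antibiotics in water.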

Burkholderia multivorans = assay: Antibacterial activity against Burkholderia multivorans CF2 after 20 hrs by broth microdilution assay; type: functional; conditions: CF2, 20 h; how it was run: as §1
Bacillus anthracis [1] = assay: Antibacterial activity against Bacillus anthracis UM23-1 after 20 hrs by broth microdilution assay; type: functional; conditions: UM23-1, 20 h
Salmonella typhi = assay: Antibacterial activity against Salmonella typhi Ty2 after 20 hrs by Todd Hewitt broth broth microdilution method; type: functional, Salmonella enterica subsp. enterica serovar Typhi str. Ty2; conditions: Salmonella enterica
Yersinia enterocolitica = assay: Antibacterial activity against Yersinia enterocolitica WA-314 after 20 hrs by broth microdilution assay; type: functional; conditions: WA-314, 20 h
How it was run: (§2)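 Yersinia cultured in tryptic soy broth at 28°C. A 0.5 McFarland suspension diluted 1:100 receives serial dilutions of agents from 1 mM or 1 mg/mL DMSO stocks; control antibiotics are in water.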

Yersinia pestis [2] = assay: Antibacterial activity against Yersinia pestis Kim D2 after 20 hrs by broth microdilution assay; type: functional; conditions: Kim D2, 20 h
Proteus mirabilis = assay: Antibacterial activity against Proteus mirabilis HM-752 after 20 hrs by broth microdilution assay; type: functional; conditions: HM-752, 20 h; how it was run: as §1
Rhodococcus erythropolis = assay: Antibacterial activity against Rhodococcus erythropolis SK121 after 20 hrs by broth microdilution assay; type: functional; conditions: SK121, 20 h
How it was run: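 R. erythropolis grown in brain heart infusion broth at 30°C. A 0.5 McFarland suspension diluted 1:100 is treated with serial dilutions from 1 mM or 1 mg/mL DMSO stocks; control antibiotics are in water.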

Streptococcus agalactiae = assay: Antibacterial activity against Streptococcus agalactiae SGBS005 after 20 hrs by broth microdilution assay; type: functional; conditions: SGBS005, 20 h
Staphylococcus aureus [3] = assay: Antibacterial activity against vancomycin-resistant Staphylococcus aureus HIP14300 after 20 hrs by broth microdilution assay; type: functional; conditions: HIP14300, 20 h
Enterococcus faecium = assay: Antibacterial activity against vancomycin-resistant Enterococcus faecium ATCC 700221 after 20 hrs by broth microdilution assay; type: functional; conditions: ATCC 700221, 20 h
How it was run: (§3)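 Brain heart infusion broth at 37°C; E. faecium under 5% CO2. Cells at 0.5 McFarland are diluted 1:100 and exposed to serial dilutions (DMSO stocks 1 mM or 1 mg/mL; controls in water).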

Shigella dysenteriae = assay: Antibacterial activity against Shigella dysenteriae Newcastle 1934 after 20 hrs by broth microdilution assay; type: functional; conditions: Newcastle 1934, 20 h; how it was run: as §1
Escherichia coli = assay: Antibacterial activity against Escherichia coli DC10B after 20 hrs by broth microdilution assay; type: functional; how it was run: as §1
Acinetobacter baumannii = assay: Antibacterial activity against Acinetobacter baumannii AB5075 after 20 hrs by broth microdilution assay; type: functional; conditions: AB5075, 20 h
Francisella tularensis = assay: Antibacterial activity against Francisella tularensis Utah 112 after 20 hrs by broth microdilution assay; type: functional; conditions: Utah 112, 20 h
Streptococcus pneumoniae = assay: Antibacterial activity against Streptococcus pneumoniae TCH8431 after 20 hrs by broth microdilution assay; type: functional; conditions: TCH8431, 20 h
Pseudomonas aeruginosa = assay: Antibacterial activity against Pseudomonas aeruginosa ATCC 15442 after 20 hrs by broth microdilution assay; type: functional; conditions: ATCC 15442, 20 h; how it was run: as §1
Bacillus cereus = assay: Antibacterial activity against Bacillus cereus Gibson 971 after 20 hrs by broth microdilution assay; type: functional; conditions: Gibson 971, 20 h
Listeria monocytogenes = assay: Antibacterial activity against Listeria monocytogenes Gibson after 20 hrs by broth microdilution assay; type: functional; how it was run: as §3
Vibrio cholerae = assay: Antibacterial activity against Vibrio cholerae TS D4 after 20 hrs by Todd Hewitt broth broth microdilution method; type: functional; conditions: TS D4, 20 h
Burkholderia cepacia = assay: Antibacterial activity against Burkholderia cepacia UCB 717 after 20 hrs by broth microdilution assay; type: functional; conditions: UCB 717, 20 h; how it was run: as §1
Micrococcus luteus = assay: Antibacterial activity against Micrococcus luteus SK58 after 20 hrs by broth microdilution assay; type: functional; conditions: SK58, 20 h
Bacillus anthracis [4] = assay: Antibacterial activity against Bacillus anthracis Weybridge after 20 hrs by broth microdilution assay; type: functional
Corynebacterium striatum = assay: Antibacterial activity against Corynebacterium striatum FS-1 after 20 hrs by broth microdilution assay; type: functional; conditions: FS-1, 20 h
Streptococcus pyogenes = assay: Antibacterial activity against Streptococcus pyogenes H293 after 20 hrs by broth microdilution assay; type: functional; conditions: H293, 20 h
Staphylococcus aureus [5] = assay: Antibacterial activity against methicillin-resistant Staphylococcus aureus COL after 20 hrs by broth microdilution assay; type: functional
Staphylococcus aureus [6] = assay: Antibacterial activity against vancomycin-intermediate resistant Staphylococcus aureus AR-217 after 20 hrs by broth microdilution assay; type: functional; conditions: AR-217, 20 h
[7] = test system: Yersinia pseudotuberculosis; assay: Antibacterial activity against Yersinia pseudotuberculosis P61 after 20 hrs by broth microdilution assay; type: functional; conditions: P61, 20 h; how it was run: as §2
[8] = test system: Staphylococcus epidermidis; assay: Antibacterial activity against vancomycin-intermediate resistant Staphylococcus epidermidis NRS6 after 20 hrs by broth microdilution assay; type: functional; conditions: NRS6, 20 h
Yersinia pestis [9] = assay: Antibacterial activity against Yersinia pestis Kuma D7 after 20 hrs by broth microdilution assay; type: functional; conditions: Kuma D7, 20 h
Brucella neotomae = assay: Antibacterial activity against Brucella neotomae 5K33 after 20 hrs by broth microdilution assay; type: functional; conditions: 5K33, 20 h
Bacillus anthracis [10] = assay: Antibacterial activity against Bacillus anthracis Ames 35 after 20 hrs by broth microdilution assay; type: functional; conditions: Ames 35, 20 h
Bacillus anthracis [11] = assay: Antibacterial activity against Bacillus anthracis Sterne 34F2 after 20 hrs by broth microdilution assay; type: functional; conditions: Sterne 34F2, 20 h
HepG2 = assay: Cytotoxicity against human HepG2 cells assessed as reduction in cell viability after 72 hrs by MTT assay; type: cell-based; conditions: HepG2, 72 h

CCCCCCCSSC(=S)N(CC)CC
MIC (Klebsiella pneumoniae): > 32 µM
MIC (Citrobacter freundii): > 32 µM
MIC (Burkholderia multivorans): > 32 µM
MIC (Bacillus anthracis [1]): 1 µM (≈ 0.28 µg/mL)
MIC (Salmonella typhi): > 32 µM
MIC (Yersinia enterocolitica): > 32 µM
MIC (Yersinia pestis [2]): 32 µM (≈ 8.95 µg/mL)
MIC (Proteus mirabilis): > 32 µM
MIC (Rhodococcus erythropolis): 16 µM (≈ 4.47 µg/mL)
MIC (Streptococcus agalactiae): > 32 µM
MIC (Staphylococcus aureus [3]): 4 µM (≈ 1.12 µg/mL)
MIC (Enterococcus faecium): 8 µM (≈ 2.24 µg/mL)
MIC (Shigella dysenteriae): > 32 µM
MIC (Escherichia coli): > 32 µM
MIC (Acinetobacter baumannii): > 32 µM
MIC (Francisella tularensis): 16 µM (≈ 4.47 µg/mL)
MIC (Streptococcus pneumoniae): 32 µM (≈ 8.95 µg/mL)
MIC (Pseudomonas aeruginosa): > 32 µM
MIC (Bacillus cereus): 1 µM (≈ 0.28 µg/mL)
MIC (Listeria monocytogenes): 4 µM (≈ 1.12 µg/mL)
MIC (Vibrio cholerae): > 32 µM
MIC (Burkholderia cepacia): > 32 µM
MIC (Micrococcus luteus): 16 µM (≈ 4.47 µg/mL)
MIC (Bacillus anthracis [4]): 2 µM (≈ 0.559 µg/mL)
MIC (Corynebacterium striatum): 16 µM (≈ 4.47 µg/mL)
MIC (Streptococcus pyogenes): 16 µM (≈ 4.47 µg/mL)
MIC (Staphylococcus aureus [5]): 4 µM (≈ 1.12 µg/mL)
MIC (Staphylococcus aureus [6]): 2 µM (≈ 0.559 µg/mL)
MIC [7]: > 32 µM
MIC [8]: 4 µM (≈ 1.12 µg/mL)
MIC (Yersinia pestis [9]): 32 µM (≈ 8.95 µg/mL)
MIC (Brucella neotomae): > 32 µM
MIC (Bacillus anthracis [10]): 4 µM (≈ 1.12 µg/mL)
MIC (Bacillus anthracis [11]): 2 µM (≈ 0.559 µg/mL)

CCCCCSSC(=S)N(CC)CC
MIC (Klebsiella pneumoniae): > 32 µM
MIC (Citrobacter freundii): > 32 µM
MIC (Burkholderia multivorans): > 32 µM
MIC (Bacillus anthracis [1]): 4 µM (≈ 1.01 µg/mL)
MIC (Salmonella typhi): > 32 µM
MIC (Yersinia enterocolitica): > 32 µM
MIC (Yersinia pestis [2]): 32 µM (≈ 8.05 µg/mL)
MIC (Proteus mirabilis): > 32 µM
MIC (Rhodococcus erythropolis): 16 µM (≈ 4.02 µg/mL)
MIC (Streptococcus agalactiae): > 32 µM
MIC (Staphylococcus aureus [3]): 16 µM (≈ 4.02 µg/mL)
MIC (Enterococcus faecium): > 32 µM
MIC (Shigella dysenteriae): > 32 µM
MIC (Escherichia coli): > 32 µM
MIC (Acinetobacter baumannii): > 32 µM
MIC (Francisella tularensis): 32 µM (≈ 8.05 µg/mL)
MIC (Streptococcus pneumoniae): > 32 µM
MIC (Pseudomonas aeruginosa): > 32 µM
MIC (Bacillus cereus): 1 µM (≈ 0.251 µg/mL)
MIC (Listeria monocytogenes): 8 µM (≈ 2.01 µg/mL)
MIC (Vibrio cholerae): > 32 µM
MIC (Burkholderia cepacia): > 32 µM
MIC (Micrococcus luteus): 16 µM (≈ 4.02 µg/mL)
MIC (Bacillus anthracis [4]): 8 µM (≈ 2.01 µg/mL)
MIC (Corynebacterium striatum): 32 µM (≈ 8.05 µg/mL)
MIC (Streptococcus pyogenes): > 32 µM
MIC (Staphylococcus aureus [5]): 16 µM (≈ 4.02 µg/mL)
MIC (Staphylococcus aureus [6]): 8 µM (≈ 2.01 µg/mL)
MIC [7]: > 32 µM
MIC [8]: 8 µM (≈ 2.01 µg/mL)
MIC (Yersinia pestis [9]): 32 µM (≈ 8.05 µg/mL)
MIC (Brucella neotomae): 32 µM (≈ 8.05 µg/mL)
MIC (Bacillus anthracis [10]): 4 µM (≈ 1.01 µg/mL)
MIC (Bacillus anthracis [11]): 4 µM (≈ 1.01 µg/mL)

CCCCCCCCCSSC(=S)N(CC)CC
MIC (Streptococcus agalactiae): 32 µM (≈ 9.84 µg/mL)
MIC (Staphylococcus aureus [3]): 16 µM (≈ 4.92 µg/mL)
MIC (Enterococcus faecium): 8 µM (≈ 2.46 µg/mL)
IC50 (HepG2): 55 µM
MIC (Streptococcus pneumoniae): 8 µM (≈ 2.46 µg/mL)
MIC (Streptococcus pyogenes): 8 µM (≈ 2.46 µg/mL)
MIC (Staphylococcus aureus [5]): 8 µM (≈ 2.46 µg/mL)
MIC (Staphylococcus aureus [6]): 8 µM (≈ 2.46 µg/mL)
MIC [8]: 4 µM (≈ 1.23 µg/mL)
